# Reference: ChEMBL document CHEMBL3580571, “Bis-arylidene oxindole-betulinic Acid conjugate: a fluorescent cancer cell detector with potent anticancer activity” (ACS Med Chem Lett, 2015)
# Calls of active or inactive are those of the source. The rule behind the calls is not given here.
# Experiments:
# [1] = Cellular uptake in mouse NIH/3T3 cells at 2 uM after 4 hrs by fluorescence microscopic analysis; assay type: ADME, cell-based; conditions: nih3t3, 4 h
# Procedure, shortened: (§1)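 Live cells were examined by fluorescence microscopy for uptake of the intrinsically fluorescent molecules, with untreated cells as control. Uptake was also quantified as % uptake per microgram of cellular protein. Fluorescence values were normalized to the absorption values of each molecule because their absorptivities differ.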
# [2] = Induction of reactive oxygen species generation in mouse NIH/3T3 cells at 2 uM after 36 hrs by DCFDA dye-based fluorescence microscopic analysis; assay type: cell-based; conditions: nih3t3, 36 h
# Procedure, shortened: (§2)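 Treated cells were imaged for ROS by fluorescence microscopy at 20× magnification, with untreated cells as control.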
# [3] = Cellular uptake in mouse B16F10 cells at 2 uM after 4 hrs by fluorescence microscopic analysis; assay type: ADME, cell-based; conditions: b16-f10, 4 h; procedure, shortened: as §1
# [4] = test system: B16-F10; test: Induction of apoptosis in mouse B16F10 cells assessed as necrotic cells at 2 uM after 45 hrs by annexinV-FITC/propidium iodide staining-based flow cytometric analysis (reference value: 9%); assay type: functional
# Procedure, shortened: (§3)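 Treated B16F10 cells were double-stained with annexin V and propidium iodide and analysed by flow cytometry, with untreated cells as control. Quadrants: Q1 PI-only (necrotic); Q2 double-positive (post-apoptotic); Q4 annexin-only (apoptotic); Q3 double-negative (healthy).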
# [5] = test system: B16-F10; test: Induction of apoptosis in mouse B16F10 cells assessed as late apoptotic cells at 2 uM after 45 hrs by annexinV-FITC/propidium iodide staining-based flow cytometric analysis (reference value: 0.8%); assay type: functional; procedure, shortened: as §3
# [6] = Cytotoxicity against human PANC1 cells assessed as cell killing effect after 72 hrs by MTT assay; assay type: functional, cell-based; conditions: PANC-1, 72 h
# Procedure, shortened: (§4)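 Cells were treated continuously for 72 h. Cytotoxicity is reported as IC50 in μM.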
# [7] = Cytotoxicity against mouse B16F10 cells assessed as cell killing effect after 72 hrs by MTT assay; assay type: functional, cell-based; conditions: B16-F10, 72 h; procedure, shortened: as §4
# [8] = test system: B16-F10; test: Induction of apoptosis in mouse B16F10 cells assessed as viable cells at 2 uM after 45 hrs by annexinV-FITC/propidium iodide staining-based flow cytometric analysis (reference value: 90.1%); assay type: functional; conditions: B16-F10, 45 h, read-out: Activity; procedure, shortened: as §3
# [9] = Cellular uptake in human PANC1 cells at 2 uM after 4 hrs by fluorescence microscopic analysis; assay type: ADME, cell-based; conditions: panc-1, 4 h; procedure, shortened: as §1
# [10] = test system: B16-F10; test: Induction of apoptosis in mouse B16F10 cells assessed as early apoptotic cells at 2 uM after 45 hrs by annexinV-FITC/propidium iodide staining-based flow cytometric analysis (reference value: 0.1%); assay type: functional; procedure, shortened: as §3
# [11] = Cytotoxicity against mouse NIH/3T3 cells assessed as cell killing effect after 72 hrs by MTT assay; assay type: cell-based; conditions: NIH3T3, 72 h; procedure, shortened: as §4
# [12] = test system: B16-F10; test: Induction of reactive oxygen species generation in mouse B16F10 cells at 2 uM after 36 hrs by DCFDA dye-based fluorescence microscopic analysis; assay type: functional, cell-based; procedure, shortened: as §2
# [13] = test system: A549; test: Cytotoxicity against human A549 cells assessed as cell killing effect after 72 hrs by MTT assay; assay type: functional, cell-based; conditions: A549, 72 h; procedure, shortened: as §4
# [14] = test system: MDA-MB-231; test: Cytotoxicity against human MDA-MB-231 cells assessed as cell killing effect after 72 hrs by MTT assay; assay type: functional, cell-based; conditions: MDA-MB-231, 72 h; procedure, shortened: as §4
# [15] = test system: MCF7; test: Cytotoxicity against human MCF7 cells assessed as cell killing effect after 72 hrs by MTT assay; assay type: functional, cell-based; conditions: MCF7, 72 h; procedure, shortened: as §4
# [16] = test system: OVCAR-3; test: Cytotoxicity against human OVCAR3 cells assessed as cell killing effect after 72 hrs by MTT assay; assay type: functional, cell-based; conditions: OVCAR-3, 72 h; procedure, shortened: as §4
# [17] = test system: CHO; test: Cytotoxicity against CHO cells assessed as cell killing effect after 72 hrs by MTT assay; assay type: cell-based; conditions: Cricetulus griseus; procedure, shortened: as §4
Structure (SMILES),Drug uptake [1],Activity [2],Drug uptake [3],Activity [4] [%],Activity [5] [%],IC50 [6] [µM],IC50 [7] [µM],viability at 2 µM [8] [%],Drug uptake [9],Activity [10] [%],IC50 [11] [µM],Activity [12],IC50 [13] [µM],IC50 [14] [µM],IC50 [15] [µM],IC50 [16] [µM],IC50 [17] [µM]
COc1cccc2c1C(=O)c1c(O)c3c(c(O)c1C2=O)C[C@@](O)(C(=O)CO)C[C@@H]3O[C@H]1C[C@H](N)[C@H](O)[C@H](C)O1 [DOXORUBICIN],Active,Toxic,Active,34.1,21.4,1.03,0.663,43.4,Active,1.1,7.21,Active,,,,,
C=C(C)[C@@H]1CC[C@]2(C(=O)NCCCNC(=S)Nc3ccc4c(c3)C(=O)OC43c4ccc(O)cc4Oc4cc(O)ccc43)CC[C@]3(C)[C@H](CC[C@@H]4[C@@]5(C)CC[C@H](O)C(C)(C)[C@@H]5CC[C@]43C)[C@@H]12,Not Active,,Active,,,9.78,20,,Active,,> 20,,,,,,
COc1ccc(CN2C(=O)/C(=C(/c3ccc(O)cc3)c3ccc(OCCCN)cc3)c3ccccc32)cc1,Not Active,Non-toxic,Active,8.4,0.9,> 20,> 20,90.7,Active,0,,,1.36,> 20,,,
C=C(C)[C@@H]1CC[C@]2(C(=O)NCCCOc3ccc(/C(=C4\C(=O)N(Cc5ccc(OC)cc5)c5ccccc54)c4ccc(O)cc4)cc3)CC[C@]3(C)[C@H](CC[C@@H]4[C@@]5(C)CC[C@H](O)C(C)(C)[C@@H]5CC[C@]43C)[C@@H]12,Not Active,Non-toxic,Active,5,54.6,2.63,2.3,36.6,Active,3.8,> 20,Active,2.56,1.26,7.4,6.05,> 20
C=C(C)[C@@H]1CC[C@]2(C(=O)O)CC[C@]3(C)[C@H](CC[C@@H]4[C@@]5(C)CC[C@H](O)C(C)(C)[C@@H]5CC[C@]43C)[C@@H]12 [BETULINIC ACID],,Non-toxic,,0,0.9,10.2,> 20,98.8,,0.3,> 20,Active,> 20,> 20,10.5,8.37,> 20
COc1ccc(CN2C(=O)C(=C(c3ccc(O)cc3)c3ccc(O)cc3)c3ccccc32)cc1,Active,Non-toxic,Active,5.1,1.7,> 20,> 20,93,Active,0.2,> 20,,,> 20,> 20,> 20,> 20
